# Data as given in ChEMBL document CHEMBL1629621, “Evaluation of strategies for improving proteolytic resistance of antimicrobial peptides by using variants of EFK17, an internal segment of LL-37” (Antimicrob Agents Chemother, 2009).
# Activity calls are given as the source filed them. The rule behind the calls is not given here.
# Tests used:
# Pseudomonas aeruginosa [1] = test: Antimicrobial activity against Pseudomonas aeruginosa 15159 after 21 hrs by broth microdilution method; assay type: functional; conditions: Pseudomonas aeruginosa, 15159, 21 h
# Summary of the method: (§1)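 Microtiter broth dilution at 37°C for 21 h in DEAE-refined LB medium prepared in 10 mM Tris, pH 7.4. Bacteria were grown overnight in 3% trypticase soy broth, rinsed in Tris and used at about 10^6 CFU/ml. Final peptide was 0.6–80 µM in twofold steps. Growth was read visually as pellet and at OD540. MIC is >95% inhibition with no visible pellet. Two separate experiments.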
# Staphylococcus aureus [2] = test: Antimicrobial activity against Staphylococcus aureus 29213 after 21 hrs by broth microdilution method; assay type: functional; conditions: Staphylococcus aureus, 29213, 21 h; summary of the method: as §1
# Pseudomonas aeruginosa [3] = test: Antimicrobial activity against Pseudomonas aeruginosa ATCC 27853 after 21 hrs by broth microdilution method; assay type: functional; conditions: ATCC 27853, 21 h; summary of the method: as §1
# Staphylococcus aureus [4] = test: Antimicrobial activity against Staphylococcus aureus 2844 after 21 hrs by broth microdilution method; assay type: functional; conditions: Staphylococcus aureus, 2844, 21 h; summary of the method: as §1
# Staphylococcus aureus [5] = test: Antimicrobial activity against Staphylococcus aureus FDA 486 after 21 hrs by broth microdilution method; assay type: functional; conditions: FDA 486, 21 h; summary of the method: as §1
# Lipid bilayer [6] = test: Binding affinity to DOPC-cholesterol liposome at 10 to 1000 uM after 45 mins by ellipsometry in presence of NaCl
# Summary of the method: (§2)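 Ellipsometry on DOPC-cholesterol bilayers deposited from DDM micelles onto silica. Peptide was added cumulatively in 10 mM Tris, pH 7.4, with 5 mM glucose at 37°C; […] adds 150 mM NaCl. Each step was followed 45 min to saturation. Adsorbed amount was calculated from refractive index and thickness, with dn/dc 0.154 cm3/g. Duplicates.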
# [7] = Toxicity in human erythrocytes at 6 to 60 uM by hemolysis assay; assay type: cell-based; conditions: erythrocyte
# Summary of the method: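 EDTA-treated human erythrocytes were washed and used as a 5% suspension in PBS, pH 7.4. Cells were rotated end-over-end with peptide for 1 h at 37°C, then centrifuged. Hemoglobin was read at 540 nm relative to 2% Triton X-100, with spontaneous leakage as background. Triplicate.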
# [8] = Stability of the compound at 136 uM after 4 hrs in presence of Pseudomonas aeruginosa elastase; assay type: ADME
# Summary of the method: (§3)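 Peptide at 136 µM was incubated with protease (peptide:enzyme 300:1) for 4 h at 37°C in 10 mM Tris, pH 7.4. The reaction was stopped by boiling in Laemmli buffer, then run on Tris-Tricine 16.5% SDS-PAGE and Coomassie stained. Band densitometry gave the undegraded fraction, normalized to peptide incubated without enzyme. Two separate experiments.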
# Lipid bilayer [9] = test: Binding affinity to DOPC-cholesterol liposome at 10 to 1000 uM after 45 mins by ellipsometry; summary of the method: as §2
# [10] = Stability of the compound at 136 uM after 4 hrs in presence of human neutrophil elastase; assay type: ADME; summary of the method: as §3
# HaCaT [11] = test: Cytotoxicity against human HaCaT assessed at 6 to 60 uM by MTT assay; assay type: cell-based
# Summary of the method: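 HaCaT keratinocytes were seeded at 3,000 cells/well, grown to confluence in SFM-BPE-rEGF, and given 6 or 60 µM peptide overnight. MTT was then added for 1 h at 37°C and formazan dissolved in DMSO. Absorbance was read at 550 nm relative to untreated cells, with the 1% Triton X-100 signal as background. Triplicate.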
# [12] = Stability of the compound at 136 uM after 4 hrs in presence of […] V8 protease; assay type: ADME; summary of the method: as §3
# [13] = Stability of the compound at 136 uM after 4 hrs in presence of aureolysin; assay type: ADME; summary of the method: as §3
# HaCaT [14] = test: Cytotoxicity against human HaCaT assessed as LDH release at 6 to 60 uM; assay type: cell-based
# Summary of the method: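 HaCaT keratinocytes were seeded at 3,000 cells/well and grown to confluence in serum-free keratinocyte medium with BPE-rEGF. They were exposed overnight to 6 or 60 µM peptide in that medium. LDH release was measured against a 1% Triton X-100 control, with spontaneous release as background. Triplicate.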
# Lipid bilayer [15] = test: Induction of DOPC-cholesterol liposome leakage in cell-free system at 0.1 to 1 uM after 45 mins; assay type: functional
# Summary of the method: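 Carboxyfluorescein-loaded (100 mM, self-quenching) DOPC-cholesterol 3:2 unilamellar liposomes, about 110 nm, at 10 µM lipid in Tris buffer at 37°C with stirring. Peptide was added at a single concentration per experiment, between 0.01 and 1 µM. After a 10 min baseline, fluorescence increase was followed for 45 min and the limiting leakage level taken.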
MIC (Pseudomonas aeruginosa [1]),MIC (Staphylococcus aureus [2]),MIC (Pseudomonas aeruginosa [3]),MIC (Staphylococcus aureus [4]),MIC (Staphylococcus aureus [5]),Stability [8],Activity (Lipid bilayer [9]),Stability [10],Stability [12],Stability [13],SMILES,Activity (Lipid bilayer [15]),further results
> 80 µM,> 80 µM,> 80 µM,> 80 µM,> 80 µM,,,,,,CC[C@@H](C)[C@@H](NC(=O)[C@H](CCCNC(=N)N)NC(=O)[C@H](CCC(N)=O)NC(=O)[C@@H](NC(=O)[C@H](NC(=O)[C@H](CCCNC(=N)N)NC(=O)[C@H](CCCCN)NC(=O)[C@@H](Cc1ccccc1)NC(=O)[C@@H](N)CCC(=O)O)[C@H](C)CC)C(C)C)C(=O)N[C@@H](CCCCN)C(=O)N[C@@H](CC(=O)O)C(=O)N[C@H](Cc1ccccc1)C(=O)N[C@@H](CC(C)C)C(=O)N[C@@H](CCCNC(=N)N)C(=O)N[C@@H](CC(N)=O)C(=O)N[C@@H](CC(C)C)C(=O)N[C@H](C(=O)O)C(C)C [listing 1 of 2 here],,
10 µM,10 µM,10 µM,5 µM,5 µM,Unstable,Active,Unstable,Unstable,Unstable,CC[C@H](C)[C@H](NC(=O)[C@H](CCCNC(=N)N)NC(=O)[C@H](CCC(N)=O)NC(=O)[C@@H](NC(=O)[C@@H](NC(=O)[C@H](CCCNC(=N)N)NC(=O)[C@H](CCCCN)NC(=O)[C@H](Cc1ccccc1)NC(=O)[C@H](CCC(=O)O)NC(C)=O)[C@@H](C)CC)C(C)C)C(=O)N[C@@H](CCCCN)C(=O)N[C@@H](CC(=O)O)C(=O)N[C@@H](Cc1ccccc1)C(=O)N[C@@H](CC(C)C)C(=O)N[C@@H](CCCNC(=N)N)C(=O)N[C@@H](CC(N)=O)C(=O)N[C@@H](CC(C)C)C(=O)N[C@H](C(N)=O)C(C)C,,Activity (Lipid bilayer [6]): inactive; Activity [7]: Toxic; Activity (HaCaT [11]): Toxic; Activity (HaCaT [14]): Toxic
,,,,,,,,,,CC[C@H](C)[C@@H](NC(=O)[C@H](CCCNC(=N)N)NC(=O)[C@H](CCC(N)=O)NC(=O)[C@@H](NC(=O)[C@H](NC(=O)[C@H](CCCNC(=N)N)NC(=O)[C@H](CCCCN)NC(=O)[C@@H](Cc1ccccc1)NC(=O)[C@H](CCC(=O)O)NC(C)=O)[C@@H](C)CC)C(C)C)C(=O)N[C@@H](CCCCN)C(=O)N[C@@H](CC(=O)O)C(=O)N[C@H](Cc1ccccc1)C(=O)N[C@@H](CC(C)C)C(=O)N[C@@H](CCCNC(=N)N)C(=O)N[C@@H](CC(N)=O)C(=O)N[C@@H](CC(C)C)C(=O)N[C@H](C(N)=O)C(C)C,Active,
,,,,,,Active,,,,CC[C@H](C)[C@H](NC(=O)[C@H](CCCNC(=N)N)NC(=O)[C@H](CCC(N)=O)NC(=O)[C@@H](NC(=O)[C@H](NC(=O)[C@H](CCCNC(=N)N)NC(=O)[C@H](CCCCN)NC(=O)[C@@H](Cc1ccccc1)NC(=O)[C@@H](N)CCC(=O)O)[C@@H](C)CC)C(C)C)C(=O)N[C@@H](CCCCN)C(=O)N[C@@H](CC(=O)O)C(=O)N[C@H](Cc1ccccc1)C(=O)N[C@@H](CC(C)C)C(=O)N[C@@H](CCCNC(=N)N)C(=O)N[C@@H](CC(N)=O)C(=O)N[C@@H](CC(C)C)C(=O)N[C@H](C(=O)O)C(C)C,Active,
,,,,,Stable,,Stable,Stable,Stable,CC[C@@H](C)[C@@H](NC(=O)[C@H](CCCNC(=N)N)NC(=O)[C@H](CCC(N)=O)NC(=O)[C@@H](NC(=O)[C@H](NC(=O)[C@H](CCCNC(=N)N)NC(=O)[C@H](CCCCN)NC(=O)[C@@H](Cc1ccccc1)NC(=O)[C@@H](N)CCC(=O)O)[C@H](C)CC)C(C)C)C(=O)N[C@@H](CCCCN)C(=O)N[C@@H](CC(=O)O)C(=O)N[C@H](Cc1ccccc1)C(=O)N[C@@H](CC(C)C)C(=O)N[C@@H](CCCNC(=N)N)C(=O)N[C@@H](CC(N)=O)C(=O)N[C@@H](CC(C)C)C(=O)N[C@H](C(=O)O)C(C)C [listing 2 of 2 here],,
